ChEMBL document CHEMBL1157378, “Role for cell density in antifungal drug resistance in Candida albicans biofilms” (2007)
In brackets after ≈: the same amount, converted by molar mass.

Experiments:
Format in all cases: functional
Candida albicans [1] = experiment: Antimicrobial activity against Chk1 deficient Candida albicans CHK21 at planktonic cell density of 10^8 cells/ml after 48 hrs by XTT assay; conditions: CHK21, 48 h
Summary of the method: (§1)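 YNB-grown yeast (50 mM glucose, room temperature, shaken, to ~2 x 10^8 cells/ml) washed into MOPS-buffered RPMI 1640 with L-glutamine and set to the stated density. Exposed to twofold serial drug dilutions (1,024 to 0.0313 µg/ml) at 37°C, 48 h (caspofungin 24 h), with drug-free controls. Read-out: XTT (0.5 g/liter) plus 1 µM menadione, formazan at 490 nm.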

Candida albicans [2] = experiment: Antimicrobial activity against Chk1 deficient Candida albicans CHK21 dissociated biofilms at cell density of 10^3 cells/ml after 48 hrs by XTT assay; conditions: CHK21, 48 h
Summary of the method: (§2)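 Polystyrene-well biofilms (48 h, 37°C) washed, then broken up in 100 µl RPMI by scraping and aspiration. Cells used undiluted (about 2 x 10^8 cells/ml equivalent) or adjusted by A600 against a hemacytometer-calibrated yeast standard curve. Drug exposure at 37°C for 48 h (caspofungin 24 h), then XTT/menadione read at 490 nm.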

Candida albicans [3] = experiment: Antimicrobial activity against Chk1 deficient Candida albicans CHK21 dissociated biofilms at cell density of 10^8 cells/ml after 48 hrs by XTT assay; conditions: CHK21, 48 h; summary of the method: as §2
Candida albicans [4] = experiment: Antimicrobial activity against Chk1 deficient Candida albicans CHK21 intact biofilms after 48 hrs by XTT assay; conditions: CHK21, 48 h
Summary of the method: (§3)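 Biofilm seeded at 1 x 10^6 cells/ml in RPMI in polystyrene microtiter wells and grown 48 h at 37°C in a moist chamber. Washed once and drug added to the same well (twofold dilutions, 1,024 to 0.0313 µg/ml) for 48 h at 37°C (caspofungin 24 h). Read-out: XTT/menadione reduction at 490 nm.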

Candida albicans [5] = experiment: Antimicrobial activity against Candida albicans GDH2346 intact biofilms after 48 hrs by XTT assay; conditions: GDH2346, 48 h; summary of the method: as §3
Candida albicans [6] = experiment: Antimicrobial activity against Candida albicans FH1 at planktonic cell density of 10^3 cells/ml after 48 hrs by XTT assay; conditions: FH1, 48 h; summary of the method: as §1
Candida albicans [7] = experiment: Antimicrobial activity against Candida albicans FH1 at planktonic cell density of 10^8 cells/ml after 48 hrs by XTT assay; conditions: FH1, 48 h; summary of the method: as §1
Candida albicans [8] = experiment: Antimicrobial activity against Candida albicans FH1 dissociated biofilms at cell density of 10^3 cells/ml after 48 hrs by XTT assay; conditions: FH1, 48 h; summary of the method: as §2
Candida albicans [9] = experiment: Antimicrobial activity against Candida albicans FH1 dissociated biofilms at cell density of 10^8 cells/ml after 48 hrs by XTT assay; conditions: FH1, 48 h; summary of the method: as §2
Candida albicans [10] = experiment: Antimicrobial activity against Candida albicans FH1 intact biofilms after 48 hrs by XTT assay; conditions: FH1, 48 h; summary of the method: as §3
Candida albicans [11] = experiment: Antimicrobial activity against fluconazole-resistant Candida albicans FH5 at planktonic cell density of 10^3 cells/ml after 48 hrs by XTT assay; conditions: FH5, 48 h; summary of the method: as §1
Candida albicans [12] = experiment: Antimicrobial activity against fluconazole-resistant Candida albicans FH5 at planktonic cell density of 10^8 cells/ml after 48 hrs by XTT assay; conditions: FH5, 48 h; summary of the method: as §1
Candida albicans [13] = experiment: Antimicrobial activity against fluconazole-resistant Candida albicans FH5 dissociated biofilms at cell density of 10^3 cells/ml after 48 hrs by XTT assay; conditions: FH5, 48 h; summary of the method: as §2
Candida albicans [14] = experiment: Antimicrobial activity against fluconazole-resistant Candida albicans FH5 dissociated biofilms at cell density of 10^8 cells/ml after 48 hrs by XTT assay; conditions: FH5, 48 h; summary of the method: as §2
Candida albicans [15] = experiment: Antimicrobial activity against fluconazole-resistant Candida albicans FH5 intact biofilms after 48 hrs by XTT assay; conditions: FH5, 48 h; summary of the method: as §3
Candida albicans [16] = experiment: Antimicrobial activity against Cdr1, Cdr2 and Mdr1 deficient Candida albicans DSY1050 at planktonic cell density of 10^3 cells/ml after 48 hrs by XTT assay; conditions: DSY1050, 48 h; summary of the method: as §1
Candida albicans [17] = experiment: Antimicrobial activity against Cdr1, Cdr2 and Mdr1 deficient Candida albicans DSY1050 at planktonic cell density of 10^8 cells/ml after 48 hrs by XTT assay; conditions: DSY1050, 48 h; summary of the method: as §1
Candida albicans [18] = experiment: Antimicrobial activity against Cdr1, Cdr2 and Mdr1 deficient Candida albicans DSY1050 dissociated biofilms at cell density of 10^3 cells/ml after 48 hrs by XTT assay; conditions: DSY1050, 48 h; summary of the method: as §2
Candida albicans [19] = experiment: Antimicrobial activity against Cdr1, Cdr2 and Mdr1 deficient Candida albicans DSY1050 dissociated biofilms at cell density of 10^8 cells/ml after 48 hrs by XTT assay; conditions: DSY1050, 48 h; summary of the method: as §2
Candida albicans [20] = experiment: Antimicrobial activity against Cdr1, Cdr2 and Mdr1 deficient Candida albicans DSY1050 intact biofilms after 48 hrs by XTT assay; conditions: DSY1050, 48 h; summary of the method: as §3
Candida albicans [21] = experiment: Antimicrobial activity against Chk1 deficient Candida albicans CHK21 at planktonic cell density of 10^3 cells/ml after 48 hrs by XTT assay; conditions: CHK21, 48 h; summary of the method: as §1
Candida albicans [22] = experiment: Antimicrobial activity against Candida albicans SC5314 at planktonic cell density of 10^3 cells/ml after 48 hrs by XTT assay; conditions: SC5314, 48 h; summary of the method: as §1
Candida albicans [23] = experiment: Antimicrobial activity against Candida albicans SC5314 dissociated biofilms at cell density of 10^3 cells/ml after 48 hrs by XTT assay; conditions: SC5314, 48 h; summary of the method: as §2
Candida albicans [24] = experiment: Antimicrobial activity against Candida albicans SC5314 at planktonic cell density of 10^8 cells/ml after 48 hrs by XTT assay; conditions: SC5314, 48 h; summary of the method: as §1
Candida albicans [25] = experiment: Antimicrobial activity against Candida albicans SC5314 dissociated biofilms at cell density of 10^8 cells/ml after 48 hrs by XTT assay; conditions: SC5314, 48 h; summary of the method: as §2
Candida albicans [26] = experiment: Antimicrobial activity against Candida albicans SC5314 intact biofilms after 48 hrs by XTT assay; conditions: SC5314, 48 h; summary of the method: as §3
Candida albicans [27] = experiment: Antimicrobial activity against Candida albicans GDH2346 at planktonic cell density of 10^3 cells/ml after 48 hrs by XTT assay; conditions: GDH2346, 48 h; summary of the method: as §1
Candida albicans [28] = experiment: Antimicrobial activity against Candida albicans GDH2346 at planktonic cell density of 10^8 cells/ml after 48 hrs by XTT assay; conditions: GDH2346, 48 h; summary of the method: as §1
Candida albicans [29] = experiment: Antimicrobial activity against Candida albicans GDH2346 dissociated biofilms at cell density of 10^3 cells/ml after 48 hrs by XTT assay; conditions: GDH2346, 48 h; summary of the method: as §2
Candida albicans [30] = experiment: Antimicrobial activity against Candida albicans GDH2346 dissociated biofilms at cell density of 10^8 cells/ml after 48 hrs by XTT assay; conditions: GDH2346, 48 h; summary of the method: as §2

Work on `CC(=O)N1CCN(c2ccc(OC[C@H]3CO[C@](Cn4ccnc4)(c4ccc(Cl)cc4Cl)O3)cc2)CC1` [KETOCONAZOLE] yielded an MIC80 (Candida albicans [1]) greater than 64 µg/mL, an MIC80 (Candida albicans [2]) of 0.125 µg/mL (≈ 0.235 µM) and an MIC80 (Candida albicans [3]) greater than 64 µg/mL. It also gave an MIC80 (Candida albicans [4]) greater than 64 µg/mL, an MIC80 (Candida albicans [5]) greater than 512 µg/mL and an MIC80 (Candida albicans [6]) of 4 µg/mL (≈ 7.53 µM). It also gave an MIC80 (Candida albicans [7]) greater than 512 µg/mL, an MIC80 (Candida albicans [8]) of 4 µg/mL (≈ 7.53 µM) and an MIC80 (Candida albicans [9]) greater than 512 µg/mL. For the same compound, the MIC80 (Candida albicans [10]) was greater than 512 µg/mL, the MIC80 (Candida albicans [11]) was 64 µg/mL (≈ 120 µM) and the MIC80 (Candida albicans [12]) was greater than 256 µg/mL. It also gave an MIC80 (Candida albicans [13]) of 64 µg/mL (≈ 120 µM), an MIC80 (Candida albicans [14]) greater than 512 µg/mL and an MIC80 (Candida albicans [15]) greater than 512 µg/mL. For the same compound, the MIC80 (Candida albicans [16]) was 0.25 µg/mL (≈ 0.47 µM), the MIC80 (Candida albicans [17]) was greater than 256 µg/mL and the MIC80 (Candida albicans [18]) was 0.125 µg/mL (≈ 0.235 µM). It also gave an MIC80 (Candida albicans [19]) greater than 64 µg/mL, an MIC80 (Candida albicans [20]) greater than 64 µg/mL and an MIC80 (Candida albicans [21]) of 0.125 µg/mL (≈ 0.235 µM). The MIC80 (Candida albicans [22]) was 0.125 µg/mL (≈ 0.235 µM), the MIC80 (Candida albicans [23]) was 0.5 µg/mL (≈ 0.941 µM) and the MIC80 (Candida albicans [24]) was greater than 512 µg/mL. It also gave an MIC80 (Candida albicans [25]) greater than 512 µg/mL, an MIC80 (Candida albicans [26]) greater than 512 µg/mL and an MIC80 (Candida albicans [27]) of 0.25 µg/mL (≈ 0.47 µM). It also gave an MIC80 (Candida albicans [28]) greater than 512 µg/mL, an MIC80 (Candida albicans [29]) of 0.125 µg/mL (≈ 0.235 µM) and an MIC80 (Candida albicans [30]) greater than 64 µg/mL.
